The record followed here is ChEMBL document CHEMBL1129289, “Dibenzoxepinone hydroxylamines and hydroxamic acids: dual inhibitors of cyclooxygenase and 5-lipoxygenase with potent topical antiinflammatory activity” (J Med Chem, 1996).

pIC50: −log10 of the molar value.

What all share (assay type): functional
Test [1] relates to Mus musculus. The test can be described thus: Change in arachidonic acid induced oedema in mouse ear. The method in brief:
(§1)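 Male CFW Swiss Webster mice, n=6. Compound or vehicle (3:7 propylene glycol:ethanol) applied topically to the right ear, 10 µL each to outer and inner surface. After 30 min, arachidonic acid 4 mg/20 µL on the right ear and vehicle on the left.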

Test [2] deals with T1, Polyunsaturated fatty acid 5-lipoxygenase (Rattus norvegicus, UniProt P12527).
T1 sequence (P12527 whole entry): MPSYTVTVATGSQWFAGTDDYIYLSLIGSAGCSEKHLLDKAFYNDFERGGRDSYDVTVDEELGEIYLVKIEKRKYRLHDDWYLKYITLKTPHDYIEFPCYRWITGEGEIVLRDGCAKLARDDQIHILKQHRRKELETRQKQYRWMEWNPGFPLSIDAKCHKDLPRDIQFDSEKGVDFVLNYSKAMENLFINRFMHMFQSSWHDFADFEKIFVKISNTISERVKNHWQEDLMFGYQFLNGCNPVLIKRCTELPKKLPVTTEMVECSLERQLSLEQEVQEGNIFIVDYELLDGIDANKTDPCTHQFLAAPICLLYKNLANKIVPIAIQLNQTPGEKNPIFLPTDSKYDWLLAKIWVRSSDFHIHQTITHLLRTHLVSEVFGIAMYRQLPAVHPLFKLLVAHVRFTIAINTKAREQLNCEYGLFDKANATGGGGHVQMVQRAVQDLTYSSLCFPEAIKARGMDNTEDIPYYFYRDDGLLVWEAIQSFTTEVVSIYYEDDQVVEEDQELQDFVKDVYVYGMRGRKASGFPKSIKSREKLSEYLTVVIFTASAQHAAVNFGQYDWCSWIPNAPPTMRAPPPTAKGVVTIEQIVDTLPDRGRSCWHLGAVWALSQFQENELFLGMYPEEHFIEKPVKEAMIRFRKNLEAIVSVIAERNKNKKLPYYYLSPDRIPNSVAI
Briefly: (§2) Inhibition of 5-lipoxygenase by measuring 5-HETE levels in RBL-1 cell-free supernatant. Summed up:
(§3)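 Cell-free rat basophilic leukemia (RBL-1) supernatant, 150 µg protein per tube, in duplicate. Buffer: 35 mM NaH₂PO₄ pH 7.0, 5 µM ATP, 50 µM CaCl₂, 10 µM arachidonic acid. Compounds from DMSO stocks. Run at 37 °C for 10 min and stopped with citric acid. 5-HETE measured by radioimmunoassay against a standard curve. Percent change from control; some values given at 50 µM.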

The target in test [3] is T2, Polyunsaturated fatty acid 5-lipoxygenase (Rattus norvegicus) (UniProt P12527).
T2 sequence (whole entry): T1 sequence (P12527 whole entry)
The test is described as §2. The following applies: concentration not given here. The method in brief:
as §3

Test [4] relates to Mus musculus. The test can be described thus: Inhibition of arachidonic acid oedema in mouse ear. Summed up:
as §1

Broadly, the pIC50 is the IC50 on a negative log10 scale, so that one unit is a factor of ten. Low values mean a large IC50, high ones a small IC50. As to `CC(C)N(O)C(=O)CCc1ccc2c(c1)C(=O)c1ccccc1CO2`, the Change in the test with Mus musculus [1] was -63%. For the same compound, in test [2], the pIC50 was 6.24. Taken in the same sequence, the figures for `CCN(O)CCc1ccc2c(c1)C(O)c1ccccc1CO2` (configuration not stated) were -47% and 6.35.

For orientation: inhibition means how much of the control response was suppressed. Read a high inhibition as strong suppression. As to `O=C(O)Cc1ccc2c(c1)C(=O)c1ccccc1CO2` [ISOXEPAC], the inhibition in test [3] is 1.5%. The same compound returned an ED50 with Mus musculus [4] of 55 mg ear-1. As to `CCN(O)C(=O)CCc1ccc2c(c1)C(=O)c1ccccc1CO2`, the Change in the test on Mus musculus [1] was -55%. The compound further had a pIC50 in test [2] of 6.82. `CC(C)Cc1ccc(C(C)C(=O)O)cc1` (configuration not stated) [IBUPROFEN]: in the test on Mus musculus [4], the Change is given as -11%.

Take `O=C(Cc1ccc2c(c1)C(=O)c1ccccc1CO2)NO`: the Change with Mus musculus [1] is listed as -19%. Also, in test [2], the pIC50 was 5.05. Turning to `CC(C)N(O)CCc1ccc2c(c1)C(=O)c1ccccc1CO2`, in the test on Mus musculus [1], the Change is on record as -47%. Further, the pIC50 in test [2] is 6.89. Consider `CN(O)C(=O)CCc1ccc2c(c1)Cc1ccccc1CO2`, for which the Change in the test with Mus musculus [1] is -67%. Further, in test [2], the pIC50 was 7.70. In addition, in the test with Mus musculus [4], the ED50 is recorded as 0.7 mg ear-1. For the compound `CC(Cc1ccc(O)c(O)c1)C(C)Cc1ccc(O)c(O)c1` (configuration not stated) [NORDIHYDROGUAIARETIC ACID], the ED50 in the test on Mus musculus [4] was 3.1 mg ear-1. Still for that read-out and setting: the value for `COc1ccc2c(c1)c(CC(=O)O)c(C)n2C(=O)c1ccc(Cl)cc1` [INDOMETHACIN] was 1.63 mg ear-1. Turning to `CCN(O)CCc1ccc2c(c1)Cc1ccccc1CO2`, the Change in the test with Mus musculus [1] was -50%. The compound further had a pIC50 in test [2] of 6.49.

As for `O=C1c2ccccc2COc2ccc(CC(=O)N(O)C3CCCCC3)cc21`, the Change in the test with Mus musculus [1] was -29%. In addition, the pIC50 in test [2] is 6.17. Take `O=C(CCCCCCCCc1ccccc1)NO`: in test [2], the pIC50 was 6.32. The compound also registered an ED50 in the test with Mus musculus [4] of 2.56 mg ear-1. Take `CCN(O)C(=O)C(C)c1ccc2c(c1)C(=O)c1ccccc1CO2` (configuration not stated): the Change with Mus musculus [1] is -38%. For the same compound, the inhibition in test [3] was found to be 94%. For `CN(O)C(=O)CCc1ccc2c(c1)C(=O)c1ccccc1CO2`, the Change with Mus musculus [1] was -66%. In test [2], this compound had a pIC50 of 8.00. For the same compound, the ED50 in the test on Mus musculus [4] amounted to 0.69 mg ear-1. As to `CC(C(=O)N(C)O)c1ccc2c(c1)C(=O)c1ccccc1CO2` (configuration not stated), the Change in the test on Mus musculus [1] was -44%. For the same compound, the pIC50 in test [2] is 5.89. The like results for `CON(C)C(=O)CCc1ccc2c(c1)C(=O)c1ccccc1CO2` were, in that order, -41% and under 4.30. For `CC(C)N(O)C(=O)Cc1ccc2c(c1)C(=O)c1ccccc1CO2`, the Change in the test with Mus musculus [1] was -52%. Besides, the pIC50 in test [2] was 5.91. For `O=C1c2ccccc2COc2ccc(CCC(=O)N(O)C3CCCCC3)cc21`, the Change in the test with Mus musculus [1] is reported as -14%. In addition, in test [2], the pIC50 was 5.70. Consider `CN(O)CCCc1ccc2c(c1)C(=O)c1ccccc1CO2`, for which the Change in the test on Mus musculus [1] was -53%. Also, the pIC50 in test [2] was 6.21.

`CCN(O)C(=O)Cc1ccc2c(c1)C(=O)c1ccccc1CO2`: in the test with Mus musculus [1], the Change was -52%. In test [2], this compound had a pIC50 of 6.24. Consider `CN(O)C(=O)Cc1ccc2c(c1)C(=O)c1ccccc1CO2`, for which the Change in the test with Mus musculus [1] is given as -63%. This compound showed a pIC50 in test [2] of 5.92. Taken in the same sequence, the figures for `CN(O)C(=O)C(C)(C)Cc1ccc2c(c1)C(=O)c1ccccc1CO2` were 29% and 6.18. Taken in the same sequence, the figures for `CCN(O)CCc1ccc2c(c1)C(=O)c1ccccc1CO2` were -50% and 6.32. As for `CC(=O)N(O)Cc1ccc2c(c1)C(=O)c1ccccc1CO2`, the Change in the test on Mus musculus [1] is -47%. The same compound gave a pIC50 in test [2] of 6.68. Take `CC(=O)N(O)CCc1ccc2c(c1)C(=O)c1ccccc1CO2`: the Change in the test with Mus musculus [1] is -61%. The pIC50 in test [2] is 6.72. In the case of `CN(O)CCc1ccc2c(c1)C(=O)c1ccccc1CO2`, in the test on Mus musculus [1], the Change is on record as -46%.
